# Active and inactive are the calls of the source.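 How the source made its calls: active means relative luminescence ratio of 1.25 or more at any tested dose; inactive means ratio below 1.25 at every tested dose.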
# Experiment: increased StAR-luc signal, DAX-1/SF-1 cells – cell-based, luminescence, HEK293, powder samples, assay provider, counter-screen for DAX1 inhibitor project, dose response (AID 624307)
# Settings: HEK293 StAR promoter luciferase reporter (DAX-1/SF-1); series mostly up to 100 µM; relative luminescence ratio, normalised: at the top concentration
# How it was run: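 Signal: Luciferase luminescence from StAR promoter reporter | Assay system: HEK293 transfectants with DAX-1, SF-1 and StAR-luciferase reporter | Dosing: 100 µM single dose plus three-point 1:2 series from 50 µM | Repeats: Three replicates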
row,SMILES,"relative luminescence ratio, normalised"
1,COc1ccc(OC)c(C(C)NC(=O)c2ccccc2)c1 (centres undefined),0.1 (inactive)
2,Cn1c(=O)n(C)c2cc(C(=O)Nc3ccc4c(c3)OCCO4)ccc21,0.15 (inactive)
3,CSc1ccccc1C(=O)Nc1ccc2c(c1)OCCO2,0.1 (inactive)
4,COc1ccc(OC)c(C(C)NC(=O)c2ccc(C)cc2)c1 (centres undefined),0.09 (inactive)
5,O=C(Nc1ccc2c(c1)OCO2)c1ccc2ccccc2c1,0.08 (inactive)
6,COc1cccc(C(=O)NC(C)c2cc(OC)ccc2OC)c1 (centres undefined),0.04 (inactive)
7,CSc1ccccc1C(=O)Nc1ccc2c(c1)OCO2,0.18 (inactive)
8,CN(C)c1cccc(C(=O)Nc2ccc3c(c2)OCCO3)c1,0.07 (inactive)
9,COc1ccc(OC)c(C(C)NC(=O)c2cccc3ccccc23)c1 (centres undefined),0.01 (inactive)
10,COc1ccc(OC)c(C(C)NC(=O)c2ccc(F)cc2)c1 (centres undefined),0.06 (inactive)
11,COc1ccc(OC)c(C(C)NC(=O)c2cccc(C)c2)c1 (centres undefined),0.1 (inactive)
12,O=C(Nc1ccc2c(c1)OCCO2)c1ccc2ccccc2c1,0.03 (inactive)
13,O=C(Nc1ccc2c(c1)OCO2)c1ccc(C2SCC(=O)N2Cc2ccco2)cc1 (centres undefined),0.34 (inactive)
14,COc1ccc(OC)c(C(C)NC(=O)c2c(F)cccc2Cl)c1 (centres undefined),0.07 (inactive)
15,COc1ccc(OC)c(C(C)NC(=O)c2ccc(C(C)(C)C)cc2)c1 (centres undefined),0.02 (inactive)
16,O=C(Cc1cccs1)Nc1ccc2c(c1)OCO2,0.35 (inactive)
17,O=C(Nc1ccc2c(c1)OCO2)c1cccs1,0.04 (inactive)
18,COc1cccc(C(=O)Nc2ccc3c(c2)OCO3)c1,0.03 (inactive)
19,O=C(Nc1ccc2c(c1)OCO2)c1ccc(C2SCC(=O)N2Cc2ccccc2)cc1 (centres undefined),0.02 (inactive)
20,COc1cccc(C(=O)Nc2ccc3c(c2)OCCO3)c1,0.05 (inactive)
21,Cc1occc1C(=O)Nc1ccc2c(c1)OCO2,0.07 (inactive)
22,Cc1cc(C(=O)Nc2ccc3c(c2)OCO3)cs1,0.14 (inactive)
23,COc1ccc(OC)c(C(C)NC(=O)c2cccc(F)c2)c1 (centres undefined),0.1 (inactive)
24,COc1ccc(OC)c(C(C)NC(=O)c2ccccc2Cl)c1 (centres undefined),0.08 (inactive)
25,COc1ccc(OC)c(C(C)NC(=O)c2ccc3c(c2)OCCO3)c1 (centres undefined),0.04 (inactive)
26,COc1ccc(OC)c(C(C)NC(=O)c2ccc(Cl)cc2)c1 (centres undefined),0.07 (inactive)
27,COc1ccc(OC)c(C(C)NC(=O)c2ccccc2C)c1 (centres undefined),0.11 (inactive)
28,COc1ccc(OC)c(C(C)NC(=O)c2ccccc2F)c1 (centres undefined),0.07 (inactive)
29,Cn1c(=O)n(C)c2cc(C(=O)Nc3ccc4c(c3)OCO4)ccc21,0.09 (inactive)
